IDH1 mut inh: blocks human IDH1 R132H reductase activity; inhibition, % at 10 µM; diaphorase/resazurin fluorescence, 60 min; actives 0.18% (n = 70,000); in the data active = inhibition above about 34%; inconclusive = no clear call, values can overlap the other calls; inactive = below about 11%;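 also: 0% = DMSO and 100% = no enzyme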
Target sequence (O75874 whole entry R132H): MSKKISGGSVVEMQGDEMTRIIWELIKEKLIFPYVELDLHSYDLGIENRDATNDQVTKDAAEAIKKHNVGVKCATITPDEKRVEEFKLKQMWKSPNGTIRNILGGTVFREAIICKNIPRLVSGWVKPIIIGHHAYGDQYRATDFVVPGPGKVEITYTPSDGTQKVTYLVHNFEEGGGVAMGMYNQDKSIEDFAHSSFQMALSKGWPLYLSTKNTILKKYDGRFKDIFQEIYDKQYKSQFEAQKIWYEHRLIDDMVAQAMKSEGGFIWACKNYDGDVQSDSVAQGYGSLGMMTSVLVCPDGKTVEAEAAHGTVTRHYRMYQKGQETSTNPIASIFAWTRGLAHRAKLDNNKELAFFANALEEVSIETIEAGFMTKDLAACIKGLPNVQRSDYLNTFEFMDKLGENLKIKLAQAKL
T cruzi growth-1: blocks T. cruzi growth in NIH3T3 culture; T. cruzi beta-gal in NIH3T3, GalScreen luminescence, 90 h; inhibition, % at 8.34 µM; actives 5.9% (n = 77,000); AID 624255;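 active = mean inhibition above about 93%, with at least 55% of replicates each passing it, limit read from the data, passing the limit was not always enough; inconclusive = only one of those two conditions holds; inactive = neither condition holds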
GASC1 inh: inhibitors of human demethylase GASC-1 KDM4C. actives 0.15% (n = 96,000). GST-KDM4C 2-372, H3K9me3 peptide, LANCE TR-FRET. inhibition, % at 12.5 µM. Q9H3R0;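 active = mean replicate inhibition above about 25%, with at least 55% of replicates also reaching it, limit read from the data, passing the limit was not always enough; inconclusive = only one of those two conditions met; inactive = neither condition met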
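material = GST-tagged GASC-1 (JMJD2C) catalytic fragment, aa 2-372 | amount = enzyme final amount 10 nM | medium = HEPES buffer, pH 7.5, plus ascorbate | also added = H3K9me3 peptide substrate, Fe(II), 2-oxoglutarate | dosing = single dose | times = 30 min demethylation and 1 h detection at room temperature | detection = LANCE TR-FRET | read-out basis = Fall in 671/618 emission ratio as inhibition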
Pf Dd2 growth: P. falciparum Dd2 growth inhibition | SYBR Green, 72 h; hits give low values | activity change, % at 10 µM | actives 2.3% (n = 94,000) | AID 1159554; in the data active = activity change below about -80%; inconclusive = no clear call, values can overlap the other calls
T cruzi growth-2: blocks T. cruzi growth in NIH3T3 host cells; T. cruzi beta-gal in NIH3T3, GalScreen luminescence, 90 h; actives 72% (n = 5,600); shares compounds with T cruzi growth-1; inhibition, % at 8.35 µM;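 active = mean replicate inhibition above about 95% and at least 55% of replicates individually reaching it, limit read from the data; inconclusive = only one of the two criteria is met; inactive = neither criterion is met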
T cruzi growth-3: Trypanosoma cruzi proliferation inhibition; shares compounds with T cruzi growth-1; T. cruzi beta-gal in NIH3T3, GalScreen luminescence, 90 h; inhibition, % at 2.09 µM; actives 21% (n = 5,600); AID 651740;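 active = mean inhibition above about 95%, with at least 55% of replicates also reaching it, limit read from the data; inconclusive = meets just one of the two conditions; inactive = meets neither condition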;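 also: plate controls were neutral control median for no effect and positive control median for full effect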
NIH3T3 tox: cytotoxicity in mouse NIH/3T3 fibroblasts. cytotoxicity (signal decrease), % at 8.35 µM. actives 14% (n = 5,600). shares compounds with T cruzi growth-1. NIH/3T3 viability, CellTiter-Glo ATP luminescence, 90 h;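 active = mean signal decrease across replicates above about 35% based on untreated-well scatter, with enough replicates individually passing, limit read from the data; inconclusive = no rule stated though some were filed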;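 also: 0% = median of neutral control wells and 100% = median of positive control wells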
NIH3T3 tox 2: NIH/3T3 (mouse) viability loss | inhibition, % at 24.9 µM | AID 651744 | NIH/3T3 viability, CellTiter-Glo ATP luminescence, 90 h | actives 56% (n = 5,600) | shares compounds with T cruzi growth-1;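 active = mean loss of cell viability signal at or above a set limit, and enough replicates individually reaching it; inconclusive = meets only the mean limit or only the replicate share; inactive = meets neither condition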;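 also: 0% = median of neutral control wells and 100% = median of positive control wells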
* hit, by the source's call. Shown are actives, neighbours in structure and some others; about 5.8% of the full set was active somewhere.

C[C@@H]1CN([C@@H](C)CO)S(=O)(=O)c2ccc(C#CC3CC3)cc2O[C@@H]1CN(C)C(=O)C1CCC1 was read as T cruzi growth-1 66, GASC1 inh 1 and Pf Dd2 growth 12.
`C[C@H](CO)N1C[C@H](C)[C@H](CN(C)C(=O)C2CCCCC2)Oc2cc(C#CC3CC3)ccc2S1(=O)=O` gave T cruzi growth-1 inconclusive, GASC1 inh -2, Pf Dd2 growth -40, T cruzi growth-2 106*, T cruzi growth-3 67, NIH3T3 tox 11 and NIH3T3 tox 2 27.
Screening C[C@H](CO)N1C[C@H](C)[C@@H](CN(C)C(=O)C2CCC2)Oc2cc(C#CC3CC3)ccc2S1(=O)=O returned IDH1 mut inh -2, T cruzi growth-1 76, GASC1 inh -2 and Pf Dd2 growth -35.
For C[C@@H]1CN([C@H](C)CO)C(=O)c2cccc(NC(=O)Nc3ccc4c(c3)OCO4)c2O[C@@H]1CN(C)S(=O)(=O)c1ccc(Cl)cc1 the results were T cruzi growth-1 91, GASC1 inh 0 and Pf Dd2 growth -17.
Screening N#C[C@@H]1[C@H](c2ccc(C#CC3CCCCC3)cc2)[C@@H](CO)N1C(=O)Cc1ccccn1 returned T cruzi growth-1 99*, GASC1 inh 0, Pf Dd2 growth -76, T cruzi growth-2 96*, T cruzi growth-3 103*, NIH3T3 tox 2 and NIH3T3 tox 2 99*.
Screening C/C=C/c1ccc([C@H]2[C@@H](C#N)N(C(=O)Cc3ccccn3)[C@@H]2CO)cc1 returned T cruzi growth-1 103*, GASC1 inh -2, Pf Dd2 growth -33, T cruzi growth-2 98*, T cruzi growth-3 -1, NIH3T3 tox 3 and NIH3T3 tox 2 inconclusive.
`N#C[C@H]1[C@H](c2ccc(C#CC3CCCC3)cc2)[C@H](CO)N1C(=O)Cc1ccccn1` gave GASC1 inh 0 and Pf Dd2 growth -43.
`N#C[C@@H]1[C@@H](c2ccc(C#CC3CC3)cc2)[C@H](CO)N1C(=O)Cc1ccccn1` gave T cruzi growth-1 99*, GASC1 inh -2, Pf Dd2 growth -57, T cruzi growth-2 104*, T cruzi growth-3 75, NIH3T3 tox inconclusive and NIH3T3 tox 2 1.
Screening C/C=C/c1ccc([C@@H]2[C@H](C#N)N(C(=O)Cc3ccccn3)[C@H]2CO)cc1 returned T cruzi growth-1 91, GASC1 inh -1 and Pf Dd2 growth -32.
For N#C[C@@H]1[C@@H](c2ccc(C#CC3CCCC3)cc2)[C@H](CO)N1C(=O)Cc1ccccn1 the results were GASC1 inh -3 and Pf Dd2 growth -74.
For N#C[C@@H]1[C@H](c2ccc(C#CC3CCCCC3)cc2)[C@H](CO)N1C(=O)Cc1ccccn1 the results were T cruzi growth-1 98*, GASC1 inh 0, Pf Dd2 growth -39, T cruzi growth-2 92, T cruzi growth-3 112*, NIH3T3 tox 17 and NIH3T3 tox 2 28.
Screening N#C[C@@H]1[C@@H](c2ccc(C#CC3CCCCC3)cc2)[C@H](CO)N1C(=O)Cc1ccccn1 returned T cruzi growth-1 89, GASC1 inh -3 and Pf Dd2 growth -51.
Screening Cc1noc(C)c1S(=O)(=O)N(C)C[C@@H]1OCCCC[C@@H](C)Oc2ccc(NS(=O)(=O)c3cccs3)cc2C(=O)N([C@H](C)CO)C[C@H]1C returned IDH1 mut inh 2, GASC1 inh 1 and Pf Dd2 growth -31.
Screening O=C(C[C@H]1CC[C@H](NC(=O)Nc2ccccc2F)[C@@H](CO)O1)NCc1ccc(F)cc1 returned GASC1 inh -2 and Pf Dd2 growth 3.
For CC(C)NC(=O)N(C)C[C@H]1OCCCC[C@@H](C)Oc2ccc(NC(=O)c3ccncc3)cc2C(=O)N([C@@H](C)CO)C[C@H]1C the results were IDH1 mut inh 2, T cruzi growth-1 51, GASC1 inh -5 and Pf Dd2 growth 19.
`C[C@H](CO)N1C[C@H](C)[C@@H](CN(C)C(=O)c2cccc(F)c2)Oc2cc(C#CC3CCCC3)ccc2S1(=O)=O` gave IDH1 mut inh 0, T cruzi growth-1 122*, GASC1 inh 0, Pf Dd2 growth -71, T cruzi growth-2 102*, T cruzi growth-3 113*, NIH3T3 tox 13 and NIH3T3 tox 2 105*.
For CC(C)C#Cc1ccc2c(c1)O[C@@H](CN(C)C(=O)c1cccc(F)c1)[C@@H](C)CN([C@@H](C)CO)S2(=O)=O the results were IDH1 mut inh 0, T cruzi growth-1 95, GASC1 inh 0 and Pf Dd2 growth -72.
Screening C[C@H]1CN([C@@H](C)CO)S(=O)(=O)c2ccc(C#CC3CCCC3)cc2O[C@H]1CN(C)C(=O)c1cccc(F)c1 returned IDH1 mut inh 3, T cruzi growth-1 124*, GASC1 inh 0, Pf Dd2 growth -56, T cruzi growth-2 94, T cruzi growth-3 94, NIH3T3 tox -3 and NIH3T3 tox 2 103*.
CCn1c2ccccc2n2c(SCC(=O)Nc3ccc(C)cc3)nnc12 was read as IDH1 mut inh 0.
`C[C@H](CO)N1C[C@H](C)[C@H](CN(C)S(=O)(=O)c2ccc(Cl)cc2)OCCCC[C@H](C)Oc2ccc(NC(=O)CCC(F)(F)F)cc2C1=O` gave T cruzi growth-1 71, GASC1 inh -2 and Pf Dd2 growth -77.
`C[C@@H]1CN([C@H](C)CO)S(=O)(=O)c2ccc(C#CC3CC3)cc2O[C@@H]1CN(C)C(=O)Cc1ccncc1` gave T cruzi growth-1 inconclusive, GASC1 inh -1, Pf Dd2 growth -42, T cruzi growth-2 102*, T cruzi growth-3 68, NIH3T3 tox 17 and NIH3T3 tox 2 16.
C[C@H]1CN([C@@H](C)CO)S(=O)(=O)c2ccc(C#CC3CCCC3)cc2O[C@@H]1CN(C)C(=O)Cc1ccncc1 was read as T cruzi growth-1 122*, GASC1 inh -4, Pf Dd2 growth -29, T cruzi growth-2 105*, T cruzi growth-3 94, NIH3T3 tox -1 and NIH3T3 tox 2 101*.
Screening C[C@H](CO)N1C[C@H](C)[C@H](CN(C)C(=O)Cc2ccncc2)Oc2cc(C#CC3CCCC3)ccc2S1(=O)=O returned T cruzi growth-1 116*, GASC1 inh 0, Pf Dd2 growth -79, T cruzi growth-2 109*, T cruzi growth-3 63, NIH3T3 tox 34 and NIH3T3 tox 2 33*.
